Assay [1] relates to MKN-45. Nature of the assay: Antiproliferative activity against human MKN45 cells assessed as cell viability at 10 uM after 72 hrs by MTT assay relative to control. It counts as functional. To be noted: MKN-45, 72 h, read-out: Activity. An outline of the steps: (§1)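 Single-concentration MTT screen. Log-phase cells in DMEM with 10% FCS were treated for 72 h in 96-well plates. After MTT and DMSO, absorbance was read at 570 nm. Viability was calculated relative to control as mean ± SD of three independent experiments.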
In general terms: Tetrazolium assays rely on reduction of a dye to a coloured formazan, in cell work by metabolically active cells.

The test system of assay [2] is KB. The assay can be described thus: Antiproliferative activity against human KB cells assessed as cell viability at 10 uM after 72 hrs by MTT assay relative to control. It counts as functional. The conditions noted are these: read-out: Activity. An outline of the steps: as §1
In assay [3] the test system is KB. Nature of the assay: Antiproliferative activity against human KB cells after 72 hrs by MTT assay. The format is functional, cell-based. An outline of the steps: (§2)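 Cells grown in DMEM with 10% heat-inactivated FCS, penicillin and streptomycin, at 37°C in 5% CO₂, and used in log phase. Cells were seeded in 96-well plates and exposed to compound for 72 h. MTT was added, then DMSO, and OD was read at 570 nm. Survival rate was calculated and IC50 taken as 50% growth inhibition.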

Assay [4] can be described thus: Antiproliferative activity against human KBV cells after 72 hrs by MTT assay. It counts as functional, cell-based. The method in brief:
as §2

In another assay the test system is HeLa. Nature of the assay: Antiproliferative activity against human HeLa cells after 72 hrs by MTT assay. The format is functional, cell-based. An outline of the steps: as §2
The next assay concerns A549. The assay can be described thus: Antiproliferative activity against human A549 cells after 72 hrs by MTT assay. It counts as functional, cell-based. To be noted: A549, 72 h. An outline of the steps:
as §2

For assay [5], the system named is MKN-45. The assay can be described thus: Antiproliferative activity against human MKN45 cells after 72 hrs by MTT assay. It counts as functional, cell-based. The conditions noted are these: MKN-45, 72 h. The method in brief:
as §2

In a further assay the test system is BGC-823. Nature of the assay: Antiproliferative activity against human BGC823 cells after 72 hrs by MTT assay. The conditions noted are these: BGC-823, 72 h. It counts as functional, cell-based. An outline of the steps:
as §2

The test system of a further assay is AGS. The assay can be described thus: Antiproliferative activity against human AGS cells after 72 hrs by MTT assay. It counts as functional, cell-based. An outline of the steps: as §2
Assay [6] deals with MKN-45. The assay can be described thus: Cell cycle arrest in human MKN45 cells assessed as apoptotic cell accumulation at 10 uM after 24 hrs by propidium iodide staining based flow cytometry (reference value: 1.51%). The format is functional. An outline of the steps: (§3)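 MKN45 cells were plated at 2×10⁵ cells/well in 6-well plates and exposed for 24 and 48 h. Cells were harvested, fixed and stained with propidium iodide (50 µg/mL). DNA content was read by FACScan flow cytometry for phase distribution. The sub-G0/G1 fraction was taken as apoptotic.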
A general note: A flow cytometer gives signals particle by particle.

Assay [7] relates to MKN-45. The assay can be described thus: Cell cycle arrest in human MKN45 cells assessed as accumulation at G1-phase at 10 uM after 24 hrs by propidium iodide staining based flow cytometry (reference value: 67%). It counts as functional. An outline of the steps:
as §3

Assay [8] relates to MKN-45. Nature of the assay: Cell cycle arrest in human MKN45 cells assessed as accumulation at S-phase at 10 uM after 24 hrs by propidium iodide staining based flow cytometry (reference value: 15%). The format is functional. The method in brief:
as §3

Assay [9] relates to MKN-45. Nature of the assay: Cell cycle arrest in human MKN45 cells assessed as accumulation at G2/M-phase at 10 uM after 24 hrs by propidium iodide staining based flow cytometry (reference value: 19%). It counts as functional. The method in brief: as §3
Assay [10] concerns MKN-45. The assay can be described thus: Cell cycle arrest in human MKN45 cells assessed as apoptotic cell accumulation at 10 uM after 48 hrs by propidium iodide staining based flow cytometry (reference value: 1.51%). The format is functional. An outline of the steps:
as §3

Assay [11] relates to MKN-45. The assay can be described thus: Cell cycle arrest in human MKN45 cells assessed as accumulation at G1-phase at 10 uM after 48 hrs by propidium iodide staining based flow cytometry (reference value: 67%). The format is functional. An outline of the steps: as §3
For assay [12], the system named is MKN-45. Nature of the assay: Cell cycle arrest in human MKN45 cells assessed as accumulation at S-phase at 10 uM after 48 hrs by propidium iodide staining based flow cytometry (reference value: 15%). It counts as functional. An outline of the steps: as §3
For assay [13], the system named is MKN-45. The assay can be described thus: Cell cycle arrest in human MKN45 cells assessed as accumulation at G2/M-phase at 10 uM after 48 hrs by propidium iodide staining based flow cytometry (reference value: 19%). It counts as functional. The method in brief: as §3
For assay [14], the system named is MKN-45. Nature of the assay: Induction of apoptosis in human MKN45 cells assessed as increase in cleaved PARP expression at 5 to 10 uM after 48 hrs by Western blot method. It counts as functional, cell-based. An outline of the steps: (§4)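 MKN45 cells (2×10⁵) were treated with 5 or 10 µM. Lysates were run by electrophoresis and transferred to PVDF. Blots were probed overnight at 4°C for Bax, BCL2, PARP and β-actin (loading control), then with HRP secondary, and detected by ECL. Band density was scored in arbitrary units; three experiments.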
For orientation: A western blot detects proteins with antibodies after separation by electrophoresis.

In assay [15] the test system is MKN-45. The assay can be described thus: Induction of apoptosis in human MKN45 cells assessed as decrease in Bcl2 expression after 24 hrs by Western blot method. The format is functional, cell-based. An outline of the steps:
as §4

The subject of assay [16] is MKN-45. The assay can be described thus: Induction of mitochondrial membrane potential loss in human MKN45 cells at 5 to 10 uM after 24 hrs by JC-1 staining based flow cytometry. The format is functional, cell-based. The method in brief: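 MKN45 cells were plated at 2×10⁵ cells/well in 6-well plates and exposed to indicated concentrations for 24 h. They were stained with JC-1 for 20 min, and the change in mitochondrial membrane potential was measured by flow cytometry; three experiments.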

Assay [17] relates to MKN-45. The assay can be described thus: Induction of apoptosis in human MKN45 cells assessed as increase in Bax expression at 5 to 10 uM after 24 hrs by Western blot method. The format is functional, cell-based. An outline of the steps:
as §4

Assay [18] has as its system MKN-45. Nature of the assay: Induction of apoptosis in human MKN45 cells assessed as increase in Bax/Bcl2 expression ratio at 5 to 10 uM after 24 hrs by Western blot method. The format is functional, cell-based. The method in brief: as §4
Assay [19] has as its system MKN-45. Nature of the assay: Antiproliferative activity against human MKN45 cells assessed as cell viability at 100 nM after 72 hrs by MTT assay relative to control. To be noted: MKN-45, 72 h, read-out: Activity. It counts as functional. An outline of the steps:
as §1

Assay [20] relates to KB. Nature of the assay: Antiproliferative activity against human KB cells assessed as cell viability at 100 nM after 72 hrs by MTT assay relative to control. The format is functional. To be noted: read-out: Activity. The method in brief:
as §1

Among the data in ChEMBL document CHEMBL4130512, “Design, synthesis and biological evaluation of novel α-hederagenin derivatives with anticancer activity” (Eur J Med Chem, 2017) are viability, IC50 and Activity values, retold here.

Active and inactive are the calls of the source. The calls are words filed in the database; no cut-off is given here.

With `CCN/C(=N/CCCN(C)C)OC(=O)c1ccccc1C(=O)OC[C@]1(C)C(=O)CC[C@@]2(C)[C@H]1CC[C@]1(C)[C@@H]2CC=C2[C@@H]3CC(C)(C)CC[C@]3(C(=O)OCc3ccccc3)CC[C@]21C`, the results for the viability at 10 µM in the assay with MKN-45 [1] and in the assay on KB [2] were 7% and 26%, respectively. Also, the IC50 – broadly, the concentration that inhibits the measured activity by half – in the assay on KB [3] stood at 4.75 µM; in assay [4], 8.05 µM; in the assay on HeLa, 4.22 µM; in the assay with A549, 6.3 µM; in the assay with MKN-45 [5], 7 µM; with BGC-823, 5.15 µM. The molecule also yielded an IC50 with AGS of 4.4 µM. In addition, the Activity in the assay with MKN-45 [6] is on record as 2.47%; in the assay on MKN-45 [7], 68%; in the assay with MKN-45 [8] it was 11%; in the assay with MKN-45 [9], 21%; in the assay on MKN-45 [10], 38.68%; in the assay on MKN-45 [11], 54%. Besides, the figures for the Activity in the assay with MKN-45 [12], in the assay with MKN-45 [13] and in the assay on MKN-45 [15] were 16%, 31% and “Dose-dependent effect”, respectively. Besides, the result in the assay on MKN-45 [14], with MKN-45 [16], in the assay with MKN-45 [17] and with MKN-45 [18] was Active.
As for `CC(=O)O[C@H]1C(=O)[C@@]2(C)[C@H]([C@H](OC(=O)c3ccccc3)[C@]3(O)C[C@H](OC(=O)[C@H](O)[C@@H](NC(=O)c4ccccc4)c4ccccc4)C(C)=C1C3(C)C)[C@]1(OC(C)=O)CO[C@@H]1C[C@@H]2O` [PACLITAXEL], the viability at 0.1 µM in the assay with MKN-45 [19] was found to be 23%; in the assay with KB [20], 15%.
